Screening results (PubChem BioAssay)
14-3-3 Bad inh: disrupts binding of bovine 14-3-3 zeta to phospho-Bad peptide | inhibition, % at 21.7 µM | P63103 | 0.71% of 220,000 active | AID 781 | TR-FRET 14-3-3zeta/Dy647-pBad peptide displacement, 1 h;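 active = inhibition above about 70%, limit read from the data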;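 note: 0% = full 14-3-3 plus peptide FRET controls and 100% = background without 14-3-3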
Target sequence (P63103 whole entry, looked up): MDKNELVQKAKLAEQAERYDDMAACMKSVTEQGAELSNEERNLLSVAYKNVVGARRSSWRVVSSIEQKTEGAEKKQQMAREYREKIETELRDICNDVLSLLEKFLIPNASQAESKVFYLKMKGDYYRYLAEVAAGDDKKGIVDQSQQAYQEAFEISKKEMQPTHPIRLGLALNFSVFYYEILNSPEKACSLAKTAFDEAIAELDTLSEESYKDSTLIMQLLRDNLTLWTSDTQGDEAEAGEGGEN
Runt-SMMHC FRET: Runt domain-CBFb-SMMHC interaction inhibition | Q01196+Q13951 | Cerulean-Runt/Venus-CBFb-SMMHC FRET ratio 530/480, 1 h | inhibition, % at 20 µM | 0.74% of 220,000 active | AID 1434;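 active = mean inhibition across duplicate retests at 20 µM reaching about 50%, limit read from the data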;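 note: 0% = DMSO wells and 100% = wells with excess untagged CBFb-SMMHC; inhibitors lower the FRET ratio by blocking Runt binding to CBFb-SMMHC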
RanGTP-Imp inh: inhibitors of RanGTP-importin-beta interaction, primary screen, biochemical, FRET, CFP-Ran, YFP-importin-beta, homogeneous. cell-free CFP-Ran/YFP-importin-beta FRET ratio. inhibition, % (no concentration beside the values). 1.1% of 300,000 active. AID 2216;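 active = more than half of the replicate wells show a fall in the fluorescence ratio signal beyond about 16%, limit read from the data, passing the limit was not always enough; inconclusive = exactly half of the replicate wells pass the set limit; inactive = fewer than half of replicates pass the limit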;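 note: 0% = DMSO wells and 100% = Ran loaded with GDP instead of GTP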
Hck-Nef inh: human Hck-Nef kinase inhibition. P08631. Recombinant Hck-YEEI plus Nef, Z-Lyte FRET kinase assay. inhibition, % at 20 µM. 0.68% of 220,000 active. AID 463187;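 active = Hck-Nef kinase inhibition above about 50%, limit read from the data; inactive = inhibition below that limit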;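 note: 0% = DMSO with Hck plus Nef and 100% = Hck alone without Nef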
Runt-CBFb FRET: Runt domain-CBFb interaction inhibition. Cerulean-Runt/Venus-CBFb FRET ratio 530/480, 1 h. inhibition, % at 20 µM. 0.46% of 220,000 active. AID 1496;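 active = inhibition over about 50% at 20 µM in the single-dose screen, limit read from the data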;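 note: 0% = DMSO wells and 100% = excess unlabeled CBFb competitor control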
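test system = Cerulean-Runt domain fusion protein, energy donor | probe or stimulus = Venus-CBFb binding partner, 100 nM | incubation = two 1 h room-temperature incubations shielded from light | detection = fluorescence energy transfer, 422 nm excitation, 530/480 nm emission | measure = loss of energy transfer signal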
TbHK1 inh: T. brucei hexokinase 1 inhibition | recombinant TbHK1, G6PDH-coupled NADH A340 | inhibition, % at 10 µM | 0.11% of 220,000 active | AID 1430;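 active = inhibition of 50% or more in the single-dose primary screen; inactive = inhibition below 50%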
* hit, by the source's call; ? = inconclusive; . = not tested or not shown; [ ] = remark or other dose. An excerpt weighted towards active compounds, which were near 2.2% of everything screened.

SMILES	14-3-3 Bad inh	Runt-SMMHC FRET	RanGTP-Imp inh	Hck-Nef inh	Runt-CBFb FRET	TbHK1 inh
O=C(N/N=C/c1ccc(OCC(=O)N2CCOCC2)cc1)c1ccccc1Cl	-13.7	-3.0	-2.9	2.5	1.9	-5.9
Nc1cccc2c1C(=O)N(C(=O)/C=C/c1cccc(Br)c1)C2=O	-1.9	83.7*	34.0*	-60.3	-49.0	-11.4
CC(C)Cc1nnc(NC(=O)C2CCCC2)s1	.	.	-4.4	.	.	.
NC(=O)[C@@H]1[C@@H]2C(=O)N(c3ccc(F)cc3)C(=O)[C@@H]2[C@H]2C=Cc3ccccc3N21	1.2	-79.0	-0.5	23.1	-2.2	-17.8
CCOC(=O)Nc1sc(=S)n(C)c1C	84.2*	1.1	-2.8	1.0	3.5	-16.6
Cc1cc(NC(=O)CCC(=O)N(Cc2ccccc2)C2(C(=O)NC3CCCCC3)CCCC2)no1	-6.6	-5.0	-5.3	14.7	-2.1	-7.9
CCOC(=O)c1sc(Nc2nc3ccc(OC)cc3s2)cc1C	-6.1	62.0*	-0.7	4.0	6.2	-23.0
CCOC(=O)Cc1csc(NC(=O)CCN2C(=O)c3ccccc3C2=O)n1	12.5	-0.1	-4.3	-0.7	-1.5	-7.4
Cc1ccc2cc(C#N)c(N3CCN(C(=O)c4ccccc4)CC3)nc2c1	.	.	7.1	.	.	.
COc1ccc(C2C(C#N)=C(N)SC(N)=C2C#N)cc1OC	-7.8	12.4	47.5*	6.0	12.8	-11.6
N=c1c(C(=O)NC2CCCCC2)cc2c(=O)n3ccccc3nc2n1Cc1ccccc1	.	.	180.1*	.	.	.
COc1ccc(-c2cc3nc4ccccc4n3c(N)c2C#N)cc1	71.3*	-13.1	3.6	68.2*	-3.3	-33.2
Cc1nc(N)sc1-c1csc(Nc2ncccn2)n1	89.1*	32.5	-0.6	28.5	39.3	-5.5
CCN(CC)Cc1c(C(=O)N/N=C(\C)c2ccncc2)nnn1-c1nonc1N	.	.	-4.1	.	.	.
Cc1cc(N)ccc1N1CCCC1	96.6*[fluorescence artefact?]	-13.8	1.1	2.9	-4.3	17.9
Nc1cccc(-c2nc3cc(S(=O)(=O)c4ccc5oc(-c6cccc(N)c6)nc5c4)ccc3o2)c1	87.4*[fluorescence artefact?]	-3.7	-1.5	-0.1	-1.9	-17.7
CCc1ccc(NC(=O)CC2C(=O)N(c3ccc(C)cc3)C(=O)N2C2CC2)cc1 (stereo not given)	6.8	1.3	?	17.5	-2.1	-5.3
CCCCN1C(=O)Cc2c1nc(N)c1c(N)nc(N(CCC)CCC)c(C#N)c21	24.4	-1.6	3.0	15.5	103.3*	-7.1
CC(=O)Nc1ccc(C23CC4CC(CC(C4)C2)C3)cc1	.	.	26.4*	.	.	.
Cc1ccc(S(=O)(=O)/N=C2/C=C(Sc3ncn[nH]3)C(=O)c3ccccc32)c(C)c1	66.3	45.1	.	-1.7	7.3	20.1
Cc1c(NC(=O)Nc2cccc(Cl)c2Cl)c(=O)n(-c2ccccc2)n1C	.	.	-1.8	.	.	.
O=c1c2ccccc2cnn1-c1ccc(Cl)cc1	4.5	3.9	4.9	0.9	0.6	-1.3
C/C(=N\OC(=O)Nc1ccccc1)c1cnn(-c2cc(C(F)(F)F)cc(C)n2)c1C	0.9	-2.3	2.4	6.0	-1.6	-4.3
Cc1ccc2nc(N3CCN(C(=O)CCCC(=O)O)CC3)nc(-c3ccccc3)c2c1	.	.	16.6*	.	.	.
COC(=O)C1C(O)CCC2CN3CCc4c([nH]c5ccccc45)C3CC21 (stereo not given)	8.3	70.8*	64.5*	11.6	8.2	-11.4
CN=C1NN=C(c2cc(C)n(-c3ccc(Cl)cc3)c2C)CS1	-5.3	5.6	2.1	28.0	5.5	-9.7
CCC(C)(C)n1nnnc1C(c1cc2cccc(C)c2[nH]c1=O)N1CCN(C(=O)c2ccco2)CC1 (stereo not given)	.	-131.0	17.0*	0.5	-18.0	-13.1
